Where “and” joins values, the source holds several entries; their conditions need not be identical. Identical values can stand only once. Entries after “also recorded” stand apart in the source; their conditions may differ. Like-named read-outs stand apart in the source and are kept apart here.
Experiments:
hepatic gene expression [1] = assay: QRT-PCR verification of hepatic gene expression; assay type: in vivo, C57BL/6 mice
[2] = Body and liver weights, 24 h dose-response study; assay type: in vivo, C57BL/6 mice; conditions: for Liver weight / Relative liver weight / Body weight gain / Terminal body weight: 24 h; for Liver weight / Relative liver weight / Terminal body weight: mean ± SD, n=5; for Body weight gain: terminal body weight divided by body weight prior to dosing; for Terminal body weight: single gavage
Summary of the method: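 Immature ovariectomized female C57BL/6 mice, acclimatized 3 days, received a single oral gavage on PND 28 of 1, 3, 10, 30, 100 or 300 mg/kg test compound or sesame oil vehicle (0.1 ml), n=5 per group, sacrificed 24 h later. Compound was dissolved in acetone, diluted in sesame oil and the acetone evaporated under nitrogen. Analysis by ANOVA with Tukey's or Dunnett's post hoc test, p<0.05.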

hepatic gene expression [3] = assay: Dose-response modeling of microarray data; assay type: in vivo, C57BL/6 mice; conditions: Mus musculus, 24 h
Cyp2c55 = assay: Dose-response modeling of microarray data; assay type: in vivo, C57BL/6 mice; conditions: C57BL/6, mouse, liver, oral
Cyp2b10 = assay: Dose-response modeling of microarray data; assay type: in vivo, C57BL/6 mice; conditions: C57BL/6, mouse, liver, oral
[4] = Hepatic tissue level quantification by HRGC/HRMS; assay type: in vivo, C57BL/6 mice; conditions: liver
hepatic gene expression [5] = assay: Hepatic gene expression, Agilent 4 x 44K microarrays; assay type: in vivo, C57BL/6 mice
[6] = Body and liver weights, time course study; assay type: in vivo, C57BL/6 mice; conditions: for Liver weight / Relative liver weight / Body weight gain / Terminal body weight: 300 mg/kg PCB153 or 30 μg/kg TCDD, mean ± SD, n=5; for Body weight gain: terminal body weight divided by body weight prior to dosing
[7] = test system: liver of immature, ovariectomized C57BL/6 mice; assay: Liver histopathology; assay type: in vivo
[8] = hepatic mRNA, 300 mg/kg PCB153, maximum fold change, |fold change|≥1.5, P1(t)≥0.985
[9] = hepatic mRNA, 300 mg/kg PCB153, maximum fold change, |fold change|≥1.5, P1(t)≥0.985, 300 mg/kg
[10] = 300 mg/kg PCB153 or 30 μg/kg TCDD

Clc1cc(Cl)c(-c2cc(Cl)c(Cl)cc2Cl)cc1Cl [PCB153, 2,2′,4,4′,5,5′-hexachlorobiphenyl]
Induction of AhR-battery genes (Cyp1a1, Cyp1a2, Tiparp) (hepatic gene expression [1]; 300 mg/kg PCB153 compared to TCDD, Fig. 6A-B): modestly induced | Cyp1a2 induction (hepatic gene expression [1]; hepatic mRNA, time course, 30 μg/kg TCDD (Fig. 6A) or 300 mg/kg PCB153 (Fig. 6B)): ~ 1.8 fold | Elovl5 fold change (hepatic gene expression [1]; hepatic mRNA, time course, 300 mg/kg PCB153 or 30 μg/kg TCDD (Fig. 6A-B)): −1.9 fold | Liver weight ([2]; 1 mg/kg): 0.850 ± 0.121 g | Relative liver weight ([2]; 1 mg/kg): 0.059 ± 0.002 | Body weight gain ([2]; 1 mg/kg): 1.1 ± 0.0 | Terminal body weight ([2]; 1 mg/kg): 14.3 ± 1.8 g | Liver weight ([2]; 3 mg/kg): 0.865 ± 0.119 g | Relative liver weight ([2]; 3 mg/kg): 0.060 ± 0.002 | Body weight gain ([2]; 3 mg/kg): 1.1 ± 0.0 | Terminal body weight ([2]; 3 mg/kg): 14.4 ± 1.7 g | Liver weight ([2]; 10 mg/kg): 0.721 ± 0.073 g | Relative liver weight ([2]; 10 mg/kg): 0.056 ± 0.004 | Body weight gain ([2]; 10 mg/kg): 1.1 ± 0.1 | Terminal body weight ([2]; 10 mg/kg): 12.7 ± 1.1 g | Liver weight ([2]; 30 mg/kg): 0.836 ± 0.066 g | Relative liver weight ([2]; 30 mg/kg): 0.062 ± 0.001 | Body weight gain ([2]; 30 mg/kg): 1.1 ± 0.0 | Terminal body weight ([2]; 30 mg/kg): 13.4 ± 1.0 g | Liver weight ([2]; 100 mg/kg): 0.829 ± 0.071 g | Relative liver weight ([2]; 100 mg/kg): 0.060 ± 0.002 | Body weight gain ([2]; 100 mg/kg): 1.1 ± 0.0 | Terminal body weight ([2]; 100 mg/kg): 13.8 ± 1.1 g | Effect on relative liver weight (RLW), dose-response study ([2]; 300 mg/kg PCB153, 24 h): significantly increased RLW at 24 h | Liver weight ([2]; 300 mg/kg): 0.855 ± 0.152 g | Relative liver weight ([2]; 300 mg/kg): 0.067 ± 0.003 | Body weight gain ([2]; 300 mg/kg): 1.1 ± 0.0 | Terminal body weight ([2]; 300 mg/kg): 12.7 ± 1.9 g | ED50 (hepatic gene expression [3]; read-out: ED50, Abcc3): 2.9 mg/kg | ED50 (hepatic gene expression [3]; read-out: ED50, Entpd5): 34.2 mg/kg | ED50 (hepatic gene expression [3]; read-out: ED50, Nol3): 33.9 mg/kg | ED50 at 24 h (Cyp2c55): 31.7 mg/kg | ED50 at 24 h (Cyp2b10): 38.1 mg/kg | Hepatic PCB153 levels in dose-response study ([4]; 24 h, 1-300 mg/kg, significantly different from controls): dose-dependent increase in hepatic levels | Decrease of hepatic level after 7 days ([4]; 168 h vs 24 h, single gavage 300 mg/kg PCB153 or 30 μg/kg TCDD): ~ 3.3 fold | Induction of CAR/PXR regulated genes Cyp2b10, Cyp3a11, Ces2, Insig2, Abcc3 (hepatic gene expression [5]; PCB153 dose-response study): dose-dependently induced | PCB153 fold change, Abcc3 (hepatic gene expression [5]; [8]): 1.9 fold | PCB153 fold change, Acsl3 (hepatic gene expression [5]; [8]): −3.1 fold | PCB153 fold change, Agpat4 (hepatic gene expression [5]; [8]): −1.9 fold | PCB153 fold change, Akr1b7 (hepatic gene expression [5]; [8]): 22.1 fold | PCB153 fold change, Akr1c20 (hepatic gene expression [5]; [8]): −2.3 fold | PCB153 fold change, Aox1 (hepatic gene expression [5]; [8]): 2.9 fold | PCB153 fold change, Cdca2 (hepatic gene expression [5]; [8]): 2.8 fold | PCB153 fold change, Cds2 (hepatic gene expression [5]; [8]): 1.7 fold | PCB153 fold change, Ces2 (hepatic gene expression [5]; [8]): 5.8 fold | PCB153 fold change, Cyp2b9 (hepatic gene expression [5]; [8]): 7.6 fold | PCB153 fold change, Cyp2b10 (hepatic gene expression [5]; [8]): 27.5 fold | PCB153 fold change, Cyp2b23 (hepatic gene expression [5]; [8]): 19.7 fold | PCB153 fold change, Cyp2c54 (hepatic gene expression [5]; [8]): 2.4 fold | PCB153 fold change, Cyp3a25 (hepatic gene expression [5]; [8]): 3.8 fold | PCB153 fold change, Dhfr (hepatic gene expression [5]; [8]): −2.1 fold | PCB153 fold change, Elovl6 (hepatic gene expression [5]; [8]): −3.8 fold | PCB153 fold change, Fasn (hepatic gene expression [5]; [8]): −3.9 fold | PCB153 fold change, Fmo5 (hepatic gene expression [5]; [8]): 3.0 fold | PCB153 fold change, Gadd45a (hepatic gene expression [5]; [8]): 2.0 fold | PCB153 fold change, Gpx2 (hepatic gene expression [5]; [8]): 1.7 fold | PCB153 fold change, Gsta2 (hepatic gene expression [5]; [8]): 4.1 fold | PCB153 fold change, Gstm4 (hepatic gene expression [5]; [8]): 4.0 fold | PCB153 fold change, Gstt3 (hepatic gene expression [5]; [8]): 1.7 fold | PCB153 fold change, Hmgcr (hepatic gene expression [5]; [8]): −5.3 fold | PCB153 fold change, Hsd17b2 (hepatic gene expression [5]; [8]): −2.0 fold | PCB153 fold change, Insig2 (hepatic gene expression [5]; [8]): 5.9 fold | PCB153 fold change, Mad1l1 (hepatic gene expression [5]; [8]): 2.4 fold | PCB153 fold change, Myc (hepatic gene expression [5]; [8]): 2.9 fold | PCB153 fold change, Nol3 (hepatic gene expression [5]; [8]): 4.9 fold | PCB153 fold change, Pla2g12a (hepatic gene expression [5]; [8]): 1.7 fold | PCB153 fold change, Slc1a4 (hepatic gene expression [5]; [8]): −2.5 fold | PCB153 fold change, Slc23a1 (hepatic gene expression [5]; [8]): 2.3 fold | PCB153 fold change, Smpd3 (hepatic gene expression [5]; [8]): 10.8 fold | PCB153 fold change, Srebf1 (hepatic gene expression [5]; [8]): −2.4 fold | PCB153 fold change, Srebf2 (hepatic gene expression [5]; [8]): −2.1 fold | PCB153 fold change, Ugdh (hepatic gene expression [5]; [8]): 2.5 fold | PCB153 fold change, Cyp2c55 (hepatic gene expression [5]; [9]): 48 fold and 48.4 fold | PCB153 fold change, Gadd45b (hepatic gene expression [5]; [9]): 10.7 fold | PCB153 fold change, Zwint (hepatic gene expression [5]; [9]): 1.8 fold | Ccl9 expression (hepatic gene expression [5]; hepatic mRNA, PCB153): induced expression | Down-regulation of Acsl3, Srebf1 and Srebf2 (hepatic gene expression [5]; hepatic mRNA, PCB153): −2.1 to −3.1 fold | Effect on relative liver weight (RLW), time course study ([6]; 300 mg/kg PCB153): increased (p<0.05) relative liver weight (RLW) at 72 and 168 h | Liver weight ([6]; 4 h): 0.712 ± 0.048 g | Relative liver weight ([6]; 4 h): 0.057 ± 0.001 | Body weight gain ([6]; 4 h): 1.0 ± 0.0 | Terminal body weight ([6]; 4 h after single gavage): 12.5 ± 0.8 g | Liver weight ([6]; 12 h): 0.730 ± 0.075 g | Relative liver weight ([6]; 12 h): 0.056 ± 0.003 | Body weight gain ([6]; 12 h): 1.0 ± 0.0 | Terminal body weight ([6]; 12 h after single gavage): 13.0 ± 0.6 g | Liver weight ([6]; 24 h): 0.813 ± 0.137 g | Relative liver weight ([6]; 24 h): 0.061 ± 0.009 | Body weight gain ([6]; 24 h): 1.1 ± 0.0 | Terminal body weight ([6]; 24 h after single gavage): 13.3 ± 0.9 g | Liver weight ([6]; 72 h): 1.086 ± 0.135 g | Relative liver weight ([6]; 72 h): 0.069 ± 0.007 | Body weight gain ([6]; 72 h): 1.1 ± 0.0 | Terminal body weight ([6]; 72 h after single gavage): 15.7 ± 0.7 g | Liver weight ([6]; 168 h): 1.280 ± 0.074 g | Relative liver weight ([6]; 168 h): 0.072 ± 0.002 | Body weight gain ([6]; 168 h): 1.4 ± 0.1 | Terminal body weight ([6]; 168 h after single gavage): 17.9 ± 1.2 g | Effect on body weight gain ([6]; any of the PCB153 doses or time points): No significant decreases in body weight gain | Hepatocellular hypertrophy, time course study ([7]; 300 mg/kg PCB153): increasing hypertrophic responses between 24 and 168 h; also recorded: induced hepatocellular hypertrophy between 24 and 168 h | Hepatocellular vacuolization, dose-response study ([7]; 300 mg/kg PCB153, 24 h): induced the highest levels of hepatocellular vacuolization | Hepatic lipid accumulation, Oil Red O staining [7, 10]: no fatty accumulation | Necrosis and immune (mixed) cell infiltration in liver [7, 10]: did not elicit immune cell infiltration or necrosis; also recorded: absent; also recorded: did not induce necrosis or immune cell infiltration | Hepatic inflammation ([7]; 300 mg/kg PCB153 or 30 μg/kg TCDD, time course): almost absent | Hepatocellular vacuolization, time course study ([7]; 300 mg/kg PCB153 or 30 μg/kg TCDD, Fig. 2 at 168 h): minimal vacuolization and hepatocellular hypertrophy | Hepatocellular hypertrophy, dose-response study ([7]; PCB153, 24 h): incidences of hypertrophy were not observed

— article PMC3987113 (Toxicology and applied pharmacology, 2009)
